Measurements gathered from unrelated publications.
Lines come from different studies, so protocols differ.
Target: Serine/threonine-protein kinase pim-2 (PIM2, Homo sapiens, UniProt Q9P1W9)

With `Cc1c(NC(=O)c2cc(C(N)=O)nc3cc(F)ccc23)c(C(F)(F)F)nn1Cc1ccc(C(C)(C)C)cc1` the remaining binding was 100% (cell-free assay, competition with immobilised ligand; 1 µM).
For `Cc1cnn2ncc(-c3ccnc(N(C)C)n3)c2c1`, the remaining binding was 84% (binding; 1 µM).
`C[C@H](c1cccc(C#N)c1)n1cc(Cl)cc(C(N)=O)c1=N` has a remaining binding of 100% (cell-free assay, competition with immobilised ligand; 1 µM).
With `CNC(=O)[C@@H]1CC[C@@H](n2c(-c3ccc4cnccc4c3)nc3ccc(C(=O)NCc4cccc(C(N)=O)c4)cc32)C1` the remaining binding was 93% (binding, competition with immobilised ligand; 1 µM).
With `O=C(Nc1cccnn1)N1CCC(=Cc2cccc(Oc3ccc(C(F)(F)F)cn3)c2)CC1` the remaining binding was 97% (cell-free assay, competition with immobilised ligand; 1 µM).
For `C[C@@H]1CCN(c2nccc(-c3cnn4ncccc34)n2)C1`, the remaining binding was 78% (binding; 1 µM).
`CN([C@@H]1CCc2c(CC(=O)O)c3ccccc3n2C1)S(=O)(=O)c1ccc(F)cc1` has a remaining binding of 100% (cell-free assay, competition with immobilised ligand; 1 µM).
For `c1cncc(-c2cccc(Nc3nccc(NC4CCCCC4)n3)c2)c1`, the remaining binding was 45% (binding, competition with immobilised ligand; 10 µM).
With `CC(C)(C)c1ccc(-c2nc(CBr)nn2-c2cccc(O)c2)cc1` the remaining binding was 81% (cell-free assay, competition with immobilised ligand; 10 µM).
`O=C(NCCCN1CCOCC1)c1ccc(Nc2ncc(Cl)c(-c3ccc(Cl)s3)n2)cc1` has a remaining binding of 100% (binding, competition with immobilised ligand; 1 µM).
The remaining binding of `CSc1cccnc1N1CCN(Cc2nc3ccccc3[nH]2)CC1` is reported as 96% (cell-free assay, competition with immobilised ligand; 1 µM).
With `Cc1cnc(Nc2ccc(C(=O)N3CCC(N4CCCC4)CC3)cc2)nc1-c1cc2ccccc2s1` the remaining binding was 100% (binding, competition with immobilised ligand; 1 µM).
With `CCC(=O)N[C@@H]1CC[C@H](C(=O)N(C)c2ccc(-c3nc4ccccc4o3)cc2)C1` the remaining binding was 100% (cell-free assay, competition with immobilised ligand; 1 µM).
For `CN(C)c1ncc(F)c(-c2cnn3ncccc23)n1`, the remaining binding was 95% (binding; 1 µM).
`O=C(c1ccc(Nc2ncc(Cl)c(-c3ccc(Cl)s3)n2)cc1)N1CCC(N2CCCC2)CC1` gave a remaining binding of 100% (binding, competition with immobilised ligand; 1 µM).
`CN(CCCC(F)(F)F)c1nccc(-c2cnn3ncccc23)n1` gave a remaining binding of 100% (binding; 1 µM).
For `O=C(NCC1CCOCC1)c1n[nH]cc1NC(=O)c1c(F)cccc1F`, the remaining binding was 91% (binding, competition with immobilised ligand; 1 µM).
With `C=CC(=O)N1CCC(C(=O)NCC(=O)N2CCN(c3nc(-c4cnc(N)nc4C(F)F)nc(N4CCOCC4)n3)CC2)CC1` the remaining binding was 82% (binding, competition with immobilised ligand; 1 µM).
For `C[C@@H]1CN(c2ccc3ncc(-c4ccc5[nH]nc(C6CC6)c5c4)n3n2)C[C@H](C)O1`, the remaining binding was 3.5% (binding, competition with immobilised ligand; 0.5 µM).
`COc1ncc2cc3ccccc3nc2c1C#N` has a remaining binding of 88% (cell-free assay, competition with immobilised ligand; 5 µM).
With `N[C@@H]1CCN(c2nccc(-c3cnn4ncccc34)n2)C1` the remaining binding was 100% (binding; 1 µM).
For `N#Cc1ccccc1CSc1nnc2c(n1)[nH]c1ccccc12`, the remaining binding was 75% (binding, competition with immobilised ligand; 10 µM).
`COc1ccnn2ncc(-c3ccnc(N(C)C)n3)c12` has a remaining binding of 100% (binding; 1 µM).
`c1ccc(N2CCN(Cc3nc4ccccc4[nH]3)CC2)nc1` has a remaining binding of 85% (binding, competition with immobilised ligand; 1 µM).
